# Results taken from ChEMBL document CHEMBL4425151, “Design, Synthesis, and Initial Evaluation of Affinity-Based Small-Molecule Probes for Fluorescent Visualization and Specific Detection of Keap1” (J Med Chem, 2016).
# Calls of active or inactive are those of the source. No cut-off for these calls is given here.
# Columns and labels:
# [1] = target: T1, Kelch-like ECH-associated protein 1 (Homo sapiens, UniProt Q14145); experiment: Inhibition of FITC-labeled 9-mer Nrf2 peptide amide binding to human KEAP1 kelch domain (322 to 609 residues) expressed in Escherichia coli Arctic(DE3) cells incubated for 30 mins by fluorescence polarization assay
# [2] = target: T1, Kelch-like ECH-associated protein 1; experiment: Binding affinity to human KEAP1 kelch domain (322 to 609 residues) expressed in Escherichia coli Arctic(DE3) cells at 0.05 mM by isothermal titration calorimetry
# In short: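 ITC at 25 °C. Lyophilized Keap1 Kelch domain and the FITC probe both dissolved in 10 mM HEPES pH 7.4. Nineteen 2 µL injections of 0.05 mM probe, 2.5 min apart, stirred at 750 rpm, into cell holding 0.005 mM Kelch domain. Kd obtained from a 1:1 binding model fit.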
# [3] = target: T1, Kelch-like ECH-associated protein 1; experiment: Binding affinity to KEAP1 kelch domain in cytoplasm of human NCM460 cells at 10 uM after 10 hrs by DAPI staining based confocal microscopic analysis; assay type: cell-based
# In short: (§1)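 NCM460 colonic cells exposed to the FITC probe at 10 µM for 10 h, then fixed. Keap1 primary antibody applied overnight at 4 °C, then Alexa Fluor-labelled goat anti-rabbit secondary for 1 h at 37 °C. Nuclei stained with DAPI. Imaged by laser scanning confocal microscopy at excitation 570 and 340 nm for co-localization. Three separate experiments.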
# [4] = target: T1, Kelch-like ECH-associated protein 1; experiment: Binding affinity to KEAP1 kelch domain in nucleus of human NCM460 cells at 10 uM after 10 hrs by DAPI staining based confocal microscopic analysis; assay type: cell-based; in short: as §1
# [5] = target: T1, Kelch-like ECH-associated protein 1; experiment: Binding affinity to human KEAP1 kelch domain (322 to 609 residues) expressed in Escherichia coli Arctic(DE3) cells assessed as association constant by biolayer interferometry method
# In short: (§2)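 Biotinylated probe immobilized on super streptavidin biosensor tips. Sequence: baseline, loading, second baseline, Keap1 Kelch domain association (kon), then dissociation (koff). Six Keap1 concentrations tested, all at 30 °C. Kinetic constants fitted from the sensorgrams, and Kd taken as koff/kon.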
# [6] = target: T1, Kelch-like ECH-associated protein 1; experiment: Binding affinity to human KEAP1 kelch domain (322 to 609 residues) expressed in Escherichia coli Arctic(DE3) cells assessed as dissociation constant by biolayer interferometry method; in short: as §2
# [7] = target: T1, Kelch-like ECH-associated protein 1; experiment: Binding affinity to human KEAP1 kelch domain (322 to 609 residues) expressed in Escherichia coli Arctic(DE3) cells by biolayer interferometry method; in short: as §2
# [8] = target: T1, Kelch-like ECH-associated protein 1; experiment: Binding affinity to KEAP1 kelch domain in human NCM460 cells after 2 hrs by Western blot based affinity pulldown assay; assay type: cell-based
# In short: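 Streptavidin magnetic beads loaded with the biotin probe (50 µg/100 µL), 30 min at 4 °C, then free sites blocked with biotin. Beads incubated with NCM460 colonic cell lysate for 2 h at 4 °C with rotation and washed with TBS. Bound protein eluted in buffer with 2% SDS at 95 °C for 5 min. Analysed by SDS-PAGE and western blot with anti-Keap1 antibody.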
# T1 sequence (Q14145 whole entry, the tested form may be a part): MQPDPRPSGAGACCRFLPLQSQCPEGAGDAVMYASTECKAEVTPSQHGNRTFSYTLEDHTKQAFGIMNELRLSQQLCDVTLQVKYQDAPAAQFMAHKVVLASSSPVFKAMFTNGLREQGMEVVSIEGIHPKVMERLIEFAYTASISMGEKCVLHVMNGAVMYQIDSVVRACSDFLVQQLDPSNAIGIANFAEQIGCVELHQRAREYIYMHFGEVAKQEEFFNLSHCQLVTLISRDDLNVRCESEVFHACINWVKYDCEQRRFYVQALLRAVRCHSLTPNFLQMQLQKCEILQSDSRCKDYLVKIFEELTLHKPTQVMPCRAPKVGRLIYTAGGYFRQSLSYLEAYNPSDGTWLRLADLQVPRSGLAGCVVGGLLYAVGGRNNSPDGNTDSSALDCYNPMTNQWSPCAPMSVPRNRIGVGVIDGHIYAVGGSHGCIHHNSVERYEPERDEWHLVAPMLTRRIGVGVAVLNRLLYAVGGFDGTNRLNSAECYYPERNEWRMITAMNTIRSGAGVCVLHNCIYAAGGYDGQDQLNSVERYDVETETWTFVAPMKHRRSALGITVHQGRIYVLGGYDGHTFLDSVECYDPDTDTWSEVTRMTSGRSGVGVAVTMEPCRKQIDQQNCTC
Compound,IC50 [1],Kd [2],Activity [3],Activity [4],EC50 [1],K [5],K [6],Activity [7],Kd [7],Activity [8]
COc1ccc(S(=O)(=O)N(CC(=O)O)c2ccc(N(CC(=O)O)S(=O)(=O)c3ccc(NC(=O)CCCC(=O)NCCN)cc3)c3ccccc23)cc1,30.7 nM,,,,,,,,,
COc1ccc(S(=O)(=O)N(CC(=O)O)c2ccc(N(CC(=O)O)S(=O)(=O)c3ccc(NC(=O)CCCC(=O)NCCNC(=S)Nc4ccc5c(c4)C(=O)OC54c5ccc(O)cc5Oc5cc(O)ccc54)cc3)c3ccccc23)cc1,,29.1 nM,Active,Active,14.7 nM,,,,,
COc1ccc(S(=O)(=O)N(CC(=O)O)c2ccc(N(CC(=O)O)S(=O)(=O)c3ccc(NC(=O)CCCC(=O)NCCNC(=O)CCCC[C@@H]4SC[C@@H]5NC(=O)N[C@@H]54)cc3)c3ccccc23)cc1,74 nM,,,,,6.24 ×10⁴ /M/s,1.35 ×10⁻³ /s,Dose-dependent effect,21.6 nM,Active
